Blank lines part the entries; values can stand above or below the compound they belong to.
Experiments:
site IQ = settings: without affecting energy metabolism; cited from earlier work
[1] = cited from earlier work
[2] = biological target: site IIIQo of mitochondrial complex III (Rattus norvegicus, UniProt P00159+P20788); experiment: Endpoint H2O2 production assays; assay type: biochemical; settings: dose-response in two ΔΨm and six H2O2 endpoint assays
Procedure, shortened: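 Freshly isolated rat skeletal-muscle mitochondria, H2O2 read by Amplex UltraRed/HRP fluorescence. Site conditions: IIIQo, 0.5 or 5 mM succinate + 4 μM rotenone + 2.5 μM antimycin A; IQ, 5 mM succinate; IIF, 0.1 mM succinate + rotenone, antimycin A, 2 μM myxothiazol. Other assays: IF/matrix DH, glycerol phosphate (mGPDH), and two ΔΨm assays. 30-min endpoints normalised to DMSO and inhibitor controls, as % change.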

site IIIQo = settings: cited from earlier work
[3] = Mitochondrial respiration; assay type: biochemical, rat
Procedure, shortened: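 Seahorse XF24 with 0.5–6 μg rat muscle mitochondrial protein per well, in MAS buffer with 0.3% BSA. Substrate: 5 mM succinate + 4 μM rotenone. State 2 measured with and without compound, then 5 mM ADP (state 3), then 1 μg/ml oligomycin (state 4o). Each compound tested at least three times per substrate.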

HIF-1α = experiment: Hypoxia-induced HIF-1α accumulation; assay type: cell-based, human; settings: HEK-293 cells, 3.5 h hypoxia; 2 μM
Procedure, shortened: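 HEK-293 cells, 15,000/well, grown 48 h. Medium then swapped for medium pre-equilibrated overnight at 1% or atmospheric O2. Compounds, 100 μM CoCl2 or 2 μM myxothiazol were pre-equilibrated 1 h in that medium and added at the switch. 3.5 h at 1% O2. Cells rinsed in ice-cold PBS, lysed in Laemmli buffer, frozen −80°C. n = 3 biological replicates; one-way ANOVA.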

SMILES: O=[N+]([O-])c1ccc(Oc2ccc(S(=O)(=O)NC3CCCCC3)cc2)cc1 [CN-POBS]
- Electron leak to O2 at site IQ (site IQ): suppresses

- Selectivity for site IIIQo superoxide production [2]: not selective
SMILES: C/C1=C\C[C@]2(C)C(=O)C(O)=C([C@H](C)CO)[C@H]2C/C=C(\C)[C@@H](O)CC/C(C)=C/CC1 [Terpestacin]
- Effect on mitochondrial polarization [1]: depolarizes
- Site IIIQo ROS production and hypoxic signaling (site IIIQo; without altering basal respiration): inhibited
- Effect on mitochondrial respiration / oxidative phosphorylation ([3]; 10 – 30 μM, succinate plus rotenone): evidence of uncoupling and inhibition of oxidative phosphorylation

SMILES: CCCCCC[C@H]1C(=O)O[C@H](C)[C@H](NC(=O)c2cccc(NC=O)c2O)C(=O)O[C@@H](C)[C@@H]1OC(=O)CC(C)C [antimycin A]
- HIF-1α induction during hypoxia (site IIIQo): increased
- ROS production during hypoxia (site IIIQo): increased

SMILES: CO/C(=C/C(N)=O)[C@H](C)[C@H](/C=C/c1csc(-c2csc([C@@H](C)/C=C/C=C/C(C)C)n2)n1)OC [myxothiazol]
- HIF-1α induction during hypoxia (site IIIQo): blocked
- ROS production during hypoxia (site IIIQo): decreased
- Effect on HIF-1α stabilization (HIF-1α): prevented HIF-1α stabilization
- Effect on mitochondrial respiration ([3]; 0.08 μM (5x IC50 against site IIIQo), succinate and rotenone): potent effect

— PMC4618194 (Nature chemical biology, 2015)
